PMC4829350 (Biochimica et biophysica acta, 2014)
Read-outs that look alike come from different tables or passages of the source. Residues, ends and D or L forms follow the SMILES beside them. *: point of attachment. Cbz = O=C(OCc1ccccc1)*

Columns and labels:
[1] = target: T1, ChT-L active center of the proteasome (mouse) (Mus musculus, UniProt O55234); assay: Peptidolytic assay, ChT-L activity, mouse liver subcellular fractions; type: biochemical
T1 sequence (O55234 60-264): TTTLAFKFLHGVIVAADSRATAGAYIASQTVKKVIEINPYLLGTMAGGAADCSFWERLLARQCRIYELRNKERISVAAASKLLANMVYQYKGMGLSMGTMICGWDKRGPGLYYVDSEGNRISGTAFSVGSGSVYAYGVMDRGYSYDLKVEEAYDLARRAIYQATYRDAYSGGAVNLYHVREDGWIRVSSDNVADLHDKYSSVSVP

[2] = target: human 26S proteasome [h26S] (Homo sapiens, UniProt P20618+P28074); assay: ChT-L activity of purified human 26S proteasome with supernatants or fractions; type: biochemical; settings: 10 nM BZ
[3] = target: T2, ProtMS (mouse partially purified proteasome) (Mus musculus, UniProt O55234); type: biochemical
T2 sequence (O55234 60-264): T1 sequence (O55234 60-264)

[4] = target: T3, T-L active center of the proteasome (mouse) (Mus musculus, UniProt P70195); assay: Peptidolytic assay, T-L activity, mouse liver subcellular fractions; type: biochemical
T3 sequence (P70195 44-277): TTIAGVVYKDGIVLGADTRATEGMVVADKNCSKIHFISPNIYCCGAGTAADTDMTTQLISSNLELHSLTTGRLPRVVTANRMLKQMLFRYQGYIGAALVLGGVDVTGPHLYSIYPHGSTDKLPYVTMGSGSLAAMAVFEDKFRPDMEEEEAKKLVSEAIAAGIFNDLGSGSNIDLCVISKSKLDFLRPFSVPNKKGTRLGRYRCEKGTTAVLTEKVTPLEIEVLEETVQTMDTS
Summary of the method: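 Female mice aged 4–6 months; liver split into cytosolic, microsomal and nuclear fractions. T-L activity was read with a fluorogenic AMC peptide, against an AMC standard curve, as pmol AMC/min/μg protein. Inhibitor classes were titrated: boronate 5nM–10μM, lactone 0.2μM–8μM, aldehyde and vinyl sulfone 10μM–250μM. IC50 was taken as 50% activity loss, from exponential-decay or sigmoidal fits.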

[5] = tested on: ProtNMR (naked mole-rat partially purified proteasome); type: biochemical, Heterocephalus glaber
[6] = tested on: naked mole-rat proteasome (ChT-L activity) with HSPs of NMR cytosol/supernatant; type: biochemical, Heterocephalus glaber; settings: for effect on inhibition resistance / sensitivity to inhibition: NMR cytosolic fraction or SNNMR + Prot, 20 μM MG132
Summary of the method: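 HSP antibodies (anti-HSP72, -HSP40, -HSP25 or -HSP90; 10pg to 400pg, serially diluted in PBS/50% glycerol) or small-molecule HSP72 inhibitors (25nM to 1000nM; 10μM to 1000μM) added to NMR cytosolic lysate or 100,000xg supernatant. Incubated 1hr at 30°C with 1mM ATP. Human 26S or partially purified NMR proteasome then added. ChT-L activity read with Suc-LLVY-AMC ± 20μM MG132, as pmol AMC/min/μg protein.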

[7] = target: ChT-L active center of the proteasome (NMR) (Heterocephalus glaber, UniProt G5ASK0); assay: Peptidolytic assay, ChT-L activity, naked mole-rat liver subcellular fractions; type: biochemical
[8] = target: T-L active center of the proteasome (NMR) (Heterocephalus glaber, UniProt A0A0P6JE03); assay: Peptidolytic assay, T-L activity, naked mole-rat liver subcellular fractions; type: biochemical; settings: read-out: T-L IC50 NMR, cytosolic fraction, ± S.E.
[9] = tested on: human 26S proteasome [h26S] in SNNMR; type: biochemical; settings: h26S in SNNMR challenged with MG132
Summary of the method: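 Naked mole-rat liver cytosolic lysate or its high-speed supernatant was incubated at 30°C for 1hr with 1mM ATP plus anti-chaperone antibodies (HSP72, HSP40, HSP25, HSP90; 10pg–400pg) or HSP72 inhibitors (25nM–1000nM or 10μM–1000μM). Purified human 26S proteasome was then added, and ChT-L activity was read with Suc-LLVY-AMC ± 20μM MG132.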

[10] = ChT-L IC50 Ms, cytosolic fraction, ± S.E.
[11] = sample ProtMS + FT, 20 μM MG132
[12] = sample ProtMS + FT, 50 μM MG132
[13] = sample ProtMS + SN, 20 μM MG132
[14] = sample ProtMS + SN, 50 μM MG132
[15] = sample ProtNMR + FT, 20 μM MG132
[16] = sample ProtNMR + FT, 50 μM MG132
[17] = sample ProtNMR + R, 20 μM MG132
[18] = sample ProtNMR + R, 50 μM MG132
[19] = sample ProtNMR + SN, 20 μM MG132
[20] = sample ProtNMR + SN, 50 μM MG132

CC(=O)N[C@@H](CSC(=O)[C@]1([C@@H](O)C(C)C)NC(=O)[C@H](C)[C@@H]1O)C(=O)O [LC, lactacystin]
IC50 [1, 10]: 0.156 ± 0.005 µM

CC(C)C[C@H](NC(=O)[C@H](Cc1ccccc1)NC(=O)c1cnccn1)B(O)O [BZ, bortezomib]
ablation of ChT-L activity of h26S ([2]; h26S without fr.23): 75%
reduction of ChT-L activity of h26S ([2]; in the presence of fr. 23): 30%

CC(C)C[C@@H](C=O)NC(=O)[C@H](CC(C)C)NC(=O)[C@H](CC(C)C)NC(=O)OCc1ccccc1 [MG132, N-(benzyl-oxycarbonyl) leucinyl-leucinyl-leucinal] (Cbz-Leu-Leu-Leu-aldehyde)
ChT-L activity, Mean ± SE ([3]; sample ProtMS + FT (flow-through), 10 μM MG132): 17 ± 0.3 pmol AMC/min/μg protein
inhibition at 10 µM ([3]; sample ProtMS + FT, 10 μM MG132): 85.5%
ChT-L activity, Mean ± SE [3, 11]: 15 ± 3.0 pmol AMC/min/μg protein
inhibition at 20 µM [3, 11]: 87.2%
ChT-L activity, Mean ± SE [3, 12]: 3.0 ± 1.9 pmol AMC/min/μg protein
inhibition at 50 µM [3, 12]: 97.4%
ChT-L activity, Mean ± SE ([3]; sample ProtMS + R (retentate), 10 μM MG132): 178 ± 72 ^# pmol AMC/min/μg protein
inhibition at 10 µM ([3]; sample ProtMS + R, 10 μM MG132): 36.9%
ChT-L activity, Mean ± SE ([3]; sample ProtMS + R, 20 μM MG132): 172 ± 70 ^# pmol AMC/min/μg protein
inhibition at 20 µM ([3]; sample ProtMS + R, 20 μM MG132): 39%
ChT-L activity, Mean ± SE ([3]; sample ProtMS + R, 50 μM MG132): 89 ± 12 ^# pmol AMC/min/μg protein
inhibition at 50 µM ([3]; sample ProtMS + R, 50 μM MG132): 68.4%
ChT-L activity, Mean ± SE ([3]; sample ProtMS + SN (NMR supernatant), 10 μM MG132): 126 ± 22 ^# pmol AMC/min/μg protein
inhibition at 10 µM ([3]; sample ProtMS + SN, 10 μM MG132): 52.1%
ChT-L activity, Mean ± SE [3, 13]: 116 ± 20 ^# pmol AMC/min/μg protein
inhibition at 20 µM [3, 13]: 55.9%
ChT-L activity, Mean ± SE [3, 14]: 84 ± 34 ^# pmol AMC/min/μg protein
inhibition at 50 µM [3, 14]: 68.1%
ChT-L activity, Mean ± SE ([3]; sample ProtMS, 10 μM MG132): 25 ± 0.1 pmol AMC/min/μg protein
inhibition at 10 µM ([3]; sample ProtMS, 10 μM MG132): 87.6%
ChT-L activity, Mean ± SE ([3]; sample ProtMS, 20 μM MG132): 17 ± 0.2 pmol AMC/min/μg protein
inhibition at 20 µM ([3]; sample ProtMS, 20 μM MG132): 91.5%
ChT-L activity, Mean ± SE ([3]; sample ProtMS, 50 μM MG132): 11 ± 0.1 pmol AMC/min/μg protein
inhibition at 50 µM ([3]; sample ProtMS, 50 μM MG132): 94.5%
IC50 ([4]; T-L IC50 Ms, cytosolic fraction, ± S.E.): 14.6 ± 4.4 µM
IC50 ([4]; T-L IC50 Ms, microsomal fraction): 6.63 µM
IC50 ([4]; T-L IC50 Ms, nuclear fraction, ± S.E.): 12.8 ± 4.7 µM
IC50 [1, 10]: 8.22 ± 2.75 µM
IC50 ([1]; ChT-L IC50 Ms, microsomal fraction): 0.99 µM
IC50 ([1]; ChT-L IC50 Ms, nuclear fraction, ± S.E.): 4.6 ± 1.62 µM
ChT-L activity, Mean ± SE ([5]; sample ProtNMR + FT (flow-through), 10 μM MG132): 40 ± 18 pmol AMC/min/μg protein
% Inhibition ([5]; sample ProtNMR + FT, 10 μM MG132): 83.1%
% Inhibition [5, 15]: 88.6%
ChT-L activity, Mean ± SE [5, 15]: 27 ± 18 pmol AMC/min/μg protein
% Inhibition [5, 16]: 93.2%
ChT-L activity, Mean ± SE [5, 16]: 16 ± 13 pmol AMC/min/μg protein
ChT-L activity, Mean ± SE ([5]; sample ProtNMR + R (retentate), 10 μM MG132): 542 ± 181 ^# pmol AMC/min/μg protein
% Inhibition ([5]; sample ProtNMR + R, 10 μM MG132): 31.0%
% Inhibition [5, 17]: 39.0%
ChT-L activity, Mean ± SE [5, 17]: 479 ± 146 ^# pmol AMC/min/μg protein
% Inhibition [5, 18]: 51.8%
ChT-L activity, Mean ± SE [5, 18]: 378 ± 104 ^# pmol AMC/min/μg protein
ChT-L activity, Mean ± SE ([5]; sample ProtNMR + SN (NMR supernatant), 10 μM MG132): 488 ± 58 ^# pmol AMC/min/μg protein
% Inhibition ([5]; sample ProtNMR + SN, 10 μM MG132): 51.7%
% Inhibition [5, 19]: 50.6%
ChT-L activity, Mean ± SE [5, 19]: 499 ± 71 ^# pmol AMC/min/μg protein
% Inhibition [5, 20]: 67.7%
ChT-L activity, Mean ± SE [5, 20]: 327 ± 104 ^# pmol AMC/min/μg protein
% Inhibition ([5]; sample ProtNMR, 10 μM MG132): 86.0%
ChT-L activity, Mean ± SE ([5]; sample ProtNMR, 10 μM MG132): 72 ± 13 pmol AMC/min/μg protein
% Inhibition ([5]; sample ProtNMR, 20 μM MG132): 91.6%
ChT-L activity, Mean ± SE ([5]; sample ProtNMR, 20 μM MG132): 43 ± 0.3 pmol AMC/min/μg protein
% Inhibition ([5]; sample ProtNMR, 50 μM MG132): 95.5%
ChT-L activity, Mean ± SE ([5]; sample ProtNMR, 50 μM MG132): 23 ± 1.0 pmol AMC/min/μg protein

NS(=O)(=O)C#Cc1ccccc1 [pifithrin-μ]
effect on inhibition resistance / sensitivity to inhibition [6]: attenuated resistance to inhibition

CC(C)CC(C=CS(C)(=O)=O)NC(=O)[C@H](CC(C)C)NC(=O)[C@H](CC(C)C)NC(=O)CCCCCNC(=O)CCCCCNC(=O)CCCCCNC(=O)CC12CC3CC(CC(C3)C1)C2 (stereo partly drawn) [Adh (VS), adamantane-acetyl-(6-aminohexanoyl)3-(leucinyl)3-vinyl-(methyl)-sulfone]
ChT-L IC50 in naked mole-rat relative to mouse cytosolic extracts ([7]; cytosolic extracts): 22 fold
IC50 ([7]; read-out: ChT-L IC50 NMR, cytosolic fraction, liver, ± S.E.): 125 ± 5.6 µM
IC50 ([4]; read-out: T-L IC50 Ms, cytosolic fraction, ± S.E.): 16.2 ± 1.9 µM
IC50 ([1]; read-out: ChT-L IC50 Ms, cytosolic fraction, ± S.E.): 5.56 ± 1.57 µM
IC50 [8]: 80.6 ± 2.5 µM

N#Cc1ccc(COC[C@H]2O[C@@H](n3c(NCc4ccc(Cl)c(Cl)c4)nc4c(N)ncnc43)[C@H](O)[C@@H]2O)cc1 [VER155008]
effect on inhibition resistance / sensitivity to inhibition [6]: did not disrupt the inhibition resistance
effect on proteasome activity associated with SNNMR ([6]; titration 25nM to 1000nM): had no effect
effect on inhibition resistance [9]: did not disrupt the inhibition resistance
